# Measurements: ChEMBL document CHEMBL1144707, “Antiparasitic, antineuroinflammatory, and cytotoxic polyketides from the marine sponge Plakortis angulospiculatus collected in Brazil” (J Nat Prod, 2008)
# System: HL-60
# Assay: Cytotoxicity against human HL60 cells
# Format: functional, cell-based
# Settings: not given
row,Compound,IC50 [µg/mL]
1,CC/C=C/[C@H](CC)C[C@@]1(C)C[C@@H](CC)[C@@H](CC(=O)OC)OO1 [PLAKORTIN],13.3

# System: MDA-MB-435
# Assay: Cytotoxicity against human MDA-MB-435 cells
# Format: functional, cell-based
# Settings: not given
row,Compound,IC50 [µg/mL]
1,CC/C=C/[C@H](CC)C[C@@]1(C)C[C@@H](CC)[C@@H](CC(=O)OC)OO1 [PLAKORTIN],10.4

# System: Leishmania chagasi
# Assay: Antileishmanial activity against Leishmania chagasi promastigotes infected in hamster after 48 hrs by MTT assay
# Format: functional, organism-based
# Settings: not given
# Outline: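 Promastigotes maintained in M-199 with 10% calf serum and 0.25% hemin at 24 °C, seeded at 1 × 10^6 cells/well. Incubated with 0.488–500 µg/mL for 48 h at 24 °C, pentamidine as standard. Viability by MTT at 570 nm.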
row,Compound,IC50 [µg/mL]
1,N=C(N)c1ccc(OCCCCCOc2ccc(C(=N)N)cc2)cc1 [PENTAMIDINE],0.1
2,CC/C=C/[C@H](CC)C[C@@]1(C)C[C@@H](CC)[C@@H](CC(=O)OC)OO1 [PLAKORTIN],6

# System: Trypanosoma cruzi
# Assay: Antitrypanosomal activity against Trypanosoma cruzi Y infected in […] LLC-MK2 cells after 24 hrs by MTT assay
# Format: functional, organism-based
# Settings: LLC-MK2, 24 h
# Outline: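 Free trypomastigotes (Y strain) from LLC-MK2 cultures, seeded at 1 × 10^6 cells/well. Incubated up to 100 µg/mL for 24 h at 37 °C in 5% CO2, benznidazole as standard. Viability by MTT conversion, formazan extracted with 10% SDS for 18 h at 24 °C. IC50 in µg/mL.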
row,IC50 [µg/mL],Compound
1,36.3,O=C(Cn1ccnc1[N+](=O)[O-])NCc1ccccc1 [BENZNIDAZOLE]

# System: not listed separately
# Assay: Cytotoxicity against human macrophages after 48 hrs by MTT assay
# Format: cell-based, Macrophage
# Settings: Homo sapiens, Macrophage, 48 h; read-out: IC50
row,Compound,IC50 [µg/mL]
1,N=C(N)c1ccc(OCCCCCOc2ccc(C(=N)N)cc2)cc1 [PENTAMIDINE],8.7
2,CC/C=C/[C@H](CC)C[C@@]1(C)C[C@@H](CC)[C@@H](CC(=O)OC)OO1 [PLAKORTIN],4.7

# Same assay, conditions: macrophage
row,Compound,IC50 [µg/mL]
1,MEGLUMINE ANTIMONATE,> 1000

# System: not listed separately
# Assay: Antiinflammatory activity in rat neonatal brain microglia cells assessed as phorbol 12-myristate 13-acetate-stimulated thromboxane B2 release
# Format: functional, cell-based
# Settings: not given
# Outline: (§1)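 Rat neonatal brain microglia, 2 × 10^5 cells per well, primed with E. coli LPS (0.3 ng/mL) for 17 h at 35.9 °C in 5% CO2. Cells were washed with HBSS, exposed to compounds (0.1–10 µM) or DMSO vehicle for 15 min, then stimulated with PMA (1 µM) for 70 min. O2-, TXB2 and LDH release were measured, duplicates, two independent experiments. IC50 for O2- and TXB2. LDH50 is the concentration giving 50% of the LDH release seen with 0.1% Triton X-100.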
row,Compound,IC50 [nM]
1,CC/C=C/[C@H](CC)C[C@@]1(C)C[C@@H](CC)[C@@H](CC(=O)OC)OO1 [PLAKORTIN],> 1000

# System: not listed separately
# Assay: Toxicity in BALB/c mouse erythrocytes assessed as hemolysis at 6.25 ug/ml after 2 hrs
# Format: cell-based, Erythrocyte
# Settings: read-out: Activity
# Outline: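 A 3% suspension of BALB/c mouse erythrocytes incubated with compounds for 2 h at 25 °C. Supernatant absorbance read at 550 nm.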
row,Compound,"hemolysis at 2 h, 6.25 ug/ml [%]"
1,CC/C=C/[C@H](CC)C[C@@]1(C)C[C@@H](CC)[C@@H](CC(=O)OC)OO1 [PLAKORTIN],0

# System: SF-295
# Assay: Cytotoxicity against human SF295 cells
# Format: functional, cell-based
# Settings: not given
row,Compound,IC50 [µg/mL]
1,CC/C=C/[C@H](CC)C[C@@]1(C)C[C@@H](CC)[C@@H](CC(=O)OC)OO1 [PLAKORTIN],9.8

# System: not listed separately
# Assay: Antiinflammatory activity in rat neonatal brain microglia cells assessed as drug level causing 50% LDH release
# Format: functional, cell-based
# Settings: not given
# Outline: as §1
row,Compound,IC50 [nM]
1,CC/C=C/[C@H](CC)C[C@@]1(C)C[C@@H](CC)[C@@H](CC(=O)OC)OO1 [PLAKORTIN],> 10000

# System: Leishmania chagasi
# Assay: Antileishmanial activity against Leishmania chagasi intracellular amastigotes infected in hamster macrophages after 48 hrs […]
# Format: functional, organism-based
# Settings: not given
# Outline: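 Intracellular amastigotes tested in infected macrophages, with pentavalent antimony as standard. Amastigotes were obtained from hamster spleens 60–70 days postinfection. Parasite burden was scored as the mean number of amastigotes per macrophage over 500 cells. Result expressed as IC50.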
row,Compound,IC50 [µg/mL]
1,MEGLUMINE ANTIMONATE,21

# System: HCT-8
# Assay: Cytotoxicity against human HCT8 cells
# Format: functional, cell-based
# Settings: not given
row,Compound,IC50 [µg/mL]
1,CC/C=C/[C@H](CC)C[C@@]1(C)C[C@@H](CC)[C@@H](CC(=O)OC)OO1 [PLAKORTIN],3

# System: not listed separately
# Assay: Antiinflammatory activity in rat neonatal brain microglia cells assessed as phorbol 12-myristate 13-acetate-stimulated superoxide release
# Format: functional, cell-based
# Settings: not given
# Outline: as §1
row,Compound,IC50 [nM]
1,CC/C=C/[C@H](CC)C[C@@]1(C)C[C@@H](CC)[C@@H](CC(=O)OC)OO1 [PLAKORTIN],> 1000
